Screens deposited in PubChem by several laboratories.
Rpn11 inh – Rpn11 (PSMD14) deubiquitinase inhibitors, primary screen, biochemical, fluorescence polarization, uHTS. inhibition, % at 20 µM. AID 588493, 2011. 360,000 compounds, 0.59% hits. 26S proteasome non-ATPase regulatory subunit 14 (Homo sapiens), O00487. human 26S proteasome, Ub4-pepOG fluorescence polarization; 20S core pre-blocked with epoxomicin;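 active = inhibition at 20 µM, scaled to each plate's controls, above about 33%, limit read from the data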
TPT1 inhibitor – Candida albicans TPT1 enzyme inhibitors, primary screen, biochemical, fluorescence polarization. recombinant caTPT1, FP RNA substrate dephosphorylation. inhibition, % at 5 µM. 300,000 compounds, 0.81% hits. AID 1962, 2009;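 active = inhibition above the mean of all tested compounds plus 3 SD, set per screening campaign, cut at about 24% in these data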;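 also: plate controls were DMSO alone for no effect and ferristatin control at 100 nM for full effect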
HNF4A DNA FP – change in binding of human HNF4A to DNA, primary screen, biochemical, fluorescence polarization, FITC-DNA; 360,000 compounds, 0.3% hits; Hepatocyte nuclear factor 4-alpha (Homo sapiens), P41235; 1 h; activity change, % at 10 µM; in the data active = activity change above about 30%, passing the limit was not always enough
CSN deneddyl inh – inhibitors of CSN-mediated cullin deneddylation, primary screen, biochemical, fluorescence polarization, uHTS. COP9 signalosome complex subunit 5 (Homo sapiens), Q92905. Purified CSN, SCF-Nedd8-OG deneddylation. inhibition, % at 12.5 µM. 360,000 compounds, 0.38% hits. AID 651999, 2013;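 active = pattern-corrected inhibition above about 35%, with an unprinted fluorescence ratio check between 0.5 and 1.5, limit read from the data, passing the limit was not always enough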;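 also: 0% = enzyme with substrate and 100% = substrate without enzyme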
Target sequence (Q92905 whole entry, looked up, one chain of several): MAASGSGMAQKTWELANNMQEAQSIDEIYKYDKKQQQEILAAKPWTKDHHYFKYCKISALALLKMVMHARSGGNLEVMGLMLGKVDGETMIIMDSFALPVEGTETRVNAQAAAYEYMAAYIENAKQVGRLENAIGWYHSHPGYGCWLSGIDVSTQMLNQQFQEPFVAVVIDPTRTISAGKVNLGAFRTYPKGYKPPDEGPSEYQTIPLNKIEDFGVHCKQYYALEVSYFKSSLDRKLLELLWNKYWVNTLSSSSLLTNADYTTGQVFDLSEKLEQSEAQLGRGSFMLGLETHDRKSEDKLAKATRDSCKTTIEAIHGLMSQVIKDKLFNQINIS
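Assay system: Purified human Csn5 enzyme expressed in HEK293T cells | Amount: Enzyme 0.24 nM | Measured by: Fluorescence polarization readout | Medium: Tris/NaCl/DTT buffer, pH 7.5 | Compound dosing: One concentration, 12.5 µM, 0.25% DMSO | Times: 90 min incubation of compound, enzyme and substrate at room temperature | Control set: no-enzyme wells high, enzyme-with-substrate wells low | Read-out: % inhibition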
NadD inh – inhibitors of S. aureus NadD, primary screen, biochemical, colorimetric, uHTS; purified NadD enzyme, colorimetric absorbance read-out; inhibition, % at 20 µM; 360,000 compounds, 0.78% hits; in the data active = inhibition above about 26%
PP1 counter – PP1-alpha phosphatase inhibitors, primary screen, counter-screen for PP5 inhibitor project, biochemical, fluorescence, OMFP substrate, single point. Serine/threonine-protein phosphatase PP1-alpha catalytic subunit (Homo sapiens), P62136. purified PP1alpha. inhibition, % at 6.7 µM. 320,000 compounds, 0.9% hits;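 active = inhibition above the mean inhibition of all tested compounds plus 3 SD, computed separately for each screening campaign, cut at about 15% in these data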
Target sequence (P62136 whole entry, looked up): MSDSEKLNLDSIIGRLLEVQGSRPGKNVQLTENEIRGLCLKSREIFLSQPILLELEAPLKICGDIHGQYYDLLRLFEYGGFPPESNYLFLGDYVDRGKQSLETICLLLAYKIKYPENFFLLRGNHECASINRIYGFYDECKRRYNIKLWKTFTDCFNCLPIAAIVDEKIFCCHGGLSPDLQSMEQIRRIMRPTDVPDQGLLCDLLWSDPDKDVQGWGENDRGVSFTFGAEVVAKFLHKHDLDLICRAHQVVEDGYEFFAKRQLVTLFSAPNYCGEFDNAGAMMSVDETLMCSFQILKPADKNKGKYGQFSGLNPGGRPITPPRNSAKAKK
NadD inh conf – inhibitors of S. aureus NadD, confirmation, biochemical, colorimetric, single concentration; AID 624309, 2012; purified S. aureus NadD, colorimetric enzyme assay; shares compounds with NadD inh; inhibition, % at 20 µM; 2,000 compounds, 13% hits; in the data active = inhibition mostly above about 42%, no sharp cut-off; inactive = mostly below about 42%
The depositor's hits bear a star; x = not tested or not shown; ! = not active in a repeat. A selection: hits, their analogues and other compounds. The true share with any hit is near 2.7%.

SMILES | Rpn11 inh | TPT1 inhibitor | HNF4A DNA FP | CSN deneddyl inh | NadD inh | PP1 counter | NadD inh conf
COc1ccccc1/C=C/C(=O)NC(=S)Nc1ccc(S(=O)(=O)N(C)c2ccccc2)cc1 | 7.9 | -0.8 | 2.9 | -0.9 | 34.2* | 5.9 | 6.5
Nc1nc(=S)[nH]c2c1C1(CCCCC1)Cc1ccccc1-2 | -11.8 | -3.8 | -2.8 | 3.5 | 34.5* | 0.9 | 16.7
Cc1nc2ccc(NC(=O)C3(C)CCCN(C(C)C)C3)cc2o1 (centres undefined) | 4.9 | x | -1.3 | -0.4 | -0.6 | x | x
CCN(CC)CCN(C(=O)C1=COCCO1)c1nc2c(OC)ccc(OC)c2s1 | 0.7 | -4.3 | 2.4 | 3.6 | 0.4 | 0.5 | x
COc1cccc(/C=N/N2C(=O)CSC2=S)c1O | 4.0 | 4.8 | 3.0 | 0.3 | 12.3 | -1.6 | x
O=C(CCNC(=O)c1ccccc1Cl)Nc1ccc(S(=O)(=O)N2CCOCC2)cc1 | 0.5 | x | 0.6 | 2.8 | 1.6 | x | x
COc1ccc(NC(=O)N(C)C[C@H]2Oc3ccc(NC(=O)c4ccncc4)cc3C(=O)N([C@H](C)CO)C[C@@H]2C)cc1 | 0.8 | x | -3.4 | -1.8 | 39.5* | x | 41.4*
COc1ccc(-c2cc(C(=O)Nc3sc4c(c3C#N)CCCC4)c3ccccc3n2)cc1 | 21.0 | 3.2 | 3.5 | 2.6 | 36.1* | -0.9 | 13.8
Cc1cc(C(=O)N2CCC2(C)C(=O)NS(=O)(=O)c2ccc(Cl)cc2)nn1C (centres undefined) | 2.6 | x | 2.0 | 0.9 | -1.7 | x | x
CC(C)OCCCn1c(=N)c(C(N)=S)cc2c(=O)n3ccccc3nc21 | 7.6 | 8.9 | -0.3 | -0.6 | 25.6* | 7.2 | 8.9
CCN(CC)c1ccc(NC(=O)Cn2c(C(C)NC(=O)c3ccc(C)cc3)nc3ccccc32)cc1 (centres undefined) | 2.4 | x | 1.3 | 4.2 | 34.0* | x | 1.6
CC1CCN(S(=O)(=O)c2ccc(C(=O)Nc3nnc(C4=COCCO4)o3)cc2)CC1 | -9.4 | -2.2 | 1.9 | -2.2 | 18.7 | 11.9 | x
O=C(Cc1csc(Nc2nc(=S)[nH]c3ccccc23)n1)NCc1cccc(Cl)c1 | 19.6 | 1.2 | 3.0 | -0.5 | 32.1* | -0.4 | 2.4
CCCN=C1N/C(=C\c2ccco2)C(=O)N1c1ccccc1 | 5.2 | 1.0 | 4.2 | 1.3 | 3.0 | -2.8 | x
CN(c1ccccc1)S(=O)(=O)c1ccc(NC(=S)NC(=O)c2ccccc2)cc1 | -1.8 | 0.1 | -2.7 | 2.2 | -5.7 | 3.3 | x
O=C(Nc1ccc(-c2nc3ccccc3o2)c(O)c1)c1cc(-n2cnnc2)ccc1Cl | 26.0 | 4.9 | 9.8 | 3.5 | 29.6* | 7.7 | 11.5
COc1ccc([C@@H]2CC(=O)[C@@H]3CN(S(=O)(=O)c4ccc(Cl)cc4)[C@H](c4ccc(C)cc4)C[C@@H]3N2S(=O)(=O)c2ccccc2)cc1 | 4.1 | x | 2.3 | 0.3 | 30.3* | x | 7.9
CC1CCc2c(sc(NC(=O)Cn3nc(C(=O)O)c4ccccc4c3=O)c2C#N)C1 (centres undefined) | -2.2 | 0.6 | -2.9 | 0.3 | 38.6* | -1.0 | -5.6
CCCOc1ccc(C(=O)CCC(=O)NNC(=O)c2cccs2)cc1 | 5.3 | x | 1.1 | -0.1 | 4.6 | -1.0 | x
CCn1nc(C(=O)NNS(=O)(=O)c2ccc(C)cc2)c2ccccc2c1=O | -3.7 | x | 2.6 | -1.0 | 2.3 | x | x
CCc1ccc(/C=C2\SC(=S)N(CCCC(=O)Nc3ccccn3)C2=O)cc1 | 23.0 | 16.3 | 19.1 | 13.7 | 3.5 | -2.1 | x
O=C(N/N=C/c1ccc(Cl)cc1Cl)c1cccc(N2CCCC2=O)c1 | -3.7 | -2.6 | 0.5 | 1.3 | -4.9 | -1.4 | x
N#CC1=C(N)NC(SCC(=O)O)=C(C#N)C12CCCC2 | 1.9 | 4.6 | 1.0 | 3.9 | 4.2 | -4.9 | x
C[C@H](CO)N1C[C@H](C)[C@@H](CN(C)Cc2ccncc2)OCCCC[C@H](C)Oc2ccc(NC(=O)CCCN(C)C)cc2C1=O | -2.5 | x | 1.4 | -2.1 | 54.4* | x | 26.9
CC(C)(C)c1ccc(C2CC2C(=O)N/N=C\c2cc3ccccc3nc2Cl)cc1 (centres undefined) | 6.2 | -1.4 | 0.8 | 3.0 | 35.6* | -4.5 | -0.8
SMILES | Rpn11 inh | TPT1 inhibitor | HNF4A DNA FP | CSN deneddyl inh | NadD inh | PP1 counter | NadD inh conf
COc1ccc(C2CC(c3ccccc3)=NN2C(=O)COC(=O)/C=C/c2ccc(O)c(OC)c2)cc1 (centres undefined) | 2.8 | 1.5 | -0.6 | 2.3 | 46.0* | -3.6 | 14.8
OC(CNCCC1C=Nc2ccccc21)Cn1c2ccc(Cl)cc2c2cc(Cl)ccc21 (centres undefined) | -0.3 | 0.4 | 3.3 | 0.1 | 34.0* | 17.1* | 20.3
C[C@H](CO)N1C[C@H](C)[C@@H](CN(C)S(=O)(=O)c2ccccc2)Oc2ccc(NC(=O)Nc3ccc(C(F)(F)F)cc3)cc2C1=O | 1.5 | x | -2.6 | 1.8 | 35.0* | x | 5.5
COc1ccc(C(C(=O)NC2CCCC2)N(C(=O)c2snc(-c3ccc(F)cc3)c2N)c2cccc(F)c2)cc1 (centres undefined) | -3.1 | 1.7 | 0.9 | 1.6 | 38.8* | -6.5 | 6.4
Cc1cc2cc(CNS(=O)(=O)c3ccc4ccccc4c3)ccc2n1C | -6.1 | 0.8 | -3.9 | 0.5 | 35.1* | 4.2 | 33.5
Cc1ccc(S(=O)(=O)N(C)C[C@H]2OCCCC[C@H](C)Oc3ccc(NC(=O)Nc4cccc5ccccc45)cc3C(=O)N([C@@H](C)CO)C[C@H]2C)cc1 | 11.9 | x | 3.6 | -1.8 | 24.8 | x | x
COc1ccc(Cc2c(-c3ccco3)nc3ccc(Br)cn23)c(C)c1 | -6.3 | x | -31.6 | 16.6 | 58.9* | x | 2.9
Cc1nc(CNS(=O)(=O)c2ccc(F)cc2)cs1 | -3.5 | x | 3.2 | -7.9 | 3.8 | x | x
O=C(c1ccc2c(=O)n(Cc3ccco3)c(=S)[nH]c2c1)N1CCN(Cc2ccccc2)CC1 | 9.0 | 2.6 | -7.1 | 10.3 | 55.5* | 0.5 | 36.5*
O=C(NNC(=O)c1ccncc1)Nc1ccc(Cl)cc1 | 3.6 | x | -2.3 | 0.0 | 0.7 | x | x
CC(C)C[C@@H](CNCC(=O)[C@H](CC(=O)O)NC(=O)c1[nH]cnc1C(=O)N[C@H](CN)CC(C)C)NC(=O)c1nc[nH]c1C(=O)N[C@@H](Cc1ccccc1)C(=O)O | 23.3 | x | -1.2 | 4.5 | 34.6* | x | 52.2*
COc1ccc(S(=O)(=O)NCC(=O)NCc2cc(=O)n(C)c(=O)n2C)cc1C | -2.6 | -1.8 | 1.6 | -0.2 | -3.2 | -4.1 | x
Cc1ccc2c(c1)S/C(=C\c1cccc[n+]1C)N2CCO | 3.7 | -0.6 | 6.0 | -0.3 | 9.4 | -0.3 | x
N#Cc1c(NC(=O)c2ccccc2)sc2c1CCCCC2 | -2.5 | 1.0 | -1.4 | 2.3 | -26.8 | 0.1 | x
COc1cc(/C=C2\SC(c3ccccc3)=NC2=O)cc(Cl)c1O | 16.1 | x | 3.9 | -8.0 | 7.3 | x | x
